ChEMBL document CHEMBL4270631, “Design, synthesis and in vitro anti-Zika virus evaluation of novel Sinefungin derivatives” (Eur J Med Chem, 2018)

How the values were obtained:
[1] = Cytotoxicity against BHK cells after 8 days by CellTiter-Glo assay; assay type: cell-based, Mesocricetus auratus; settings: hamster
Procedure, shortened: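 BHK cells seeded at 5,000/well, allowed 24 h recovery, then given maintenance medium (DMEM, 2% FBS, P/S) containing compound in 3-fold dilutions from 200 μM to 0.09 μM, or drug-free. Viability read by CellTiter-Glo luminescence after 8 days' exposure; CC50 calculated from curves.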

[2] = Selectivity index, ratio of CC50 for BHK cells to IC50 for Zika virus SMGC infected in BHK cells; assay type: toxicity, cell-based; settings: hamster, BHK cells infected with Zika virus SMGC, read-out: Ratio CC50/IC50
Procedure, shortened: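 Ratio of CC50 from 8-day CellTiter-Glo viability of uninfected BHK cells (compound 200–0.09 μM) to IC50 from 8-day protection of BHK cells against 100TCID₅₀ ZIKV-induced CPE (compound from 50 μM, 3-fold dilutions), both in DMEM with 2% FBS.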

Zika virus [3] = assay: Antiviral activity against Zika virus SMGC infected in BHK cells assessed as inhibition of virus induced cytopathic effect after 8 days by CellTiter-Glo luminescent cell viability assay; assay type: functional, organism-based; settings: 192 h
Procedure, shortened: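 BHK cells seeded at 5,000/well in DMEM with 10% FBS and P/S, 24 h at 37°C, 5% CO₂, then switched to maintenance medium (DMEM, 2% FBS, P/S). Vero-grown ZIKV diluted to 100TCID₅₀ added with compounds in 3-fold dilutions from 50 μM; incubated 8 days until 100% CPE; viability read by CellTiter-Glo luminescence; IC50 calculated from curves.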

[4] = molecular target: mRNA cap guanine-N(7) methyltransferase (Homo sapiens, UniProt O43148); assay: Inhibition of recombinant human N-terminal His-tagged RNMT (1 to 476 residues) expressed in Escherichia coli BL21 using 5'-GpppAGAACCUG-biotin-TEG-3 as substrate after 10 mins by [3H]methyl incorporation assay
Sequence of mRNA cap guanine-N(7) methyltransferase (O43148 whole entry, the tested form may be a part): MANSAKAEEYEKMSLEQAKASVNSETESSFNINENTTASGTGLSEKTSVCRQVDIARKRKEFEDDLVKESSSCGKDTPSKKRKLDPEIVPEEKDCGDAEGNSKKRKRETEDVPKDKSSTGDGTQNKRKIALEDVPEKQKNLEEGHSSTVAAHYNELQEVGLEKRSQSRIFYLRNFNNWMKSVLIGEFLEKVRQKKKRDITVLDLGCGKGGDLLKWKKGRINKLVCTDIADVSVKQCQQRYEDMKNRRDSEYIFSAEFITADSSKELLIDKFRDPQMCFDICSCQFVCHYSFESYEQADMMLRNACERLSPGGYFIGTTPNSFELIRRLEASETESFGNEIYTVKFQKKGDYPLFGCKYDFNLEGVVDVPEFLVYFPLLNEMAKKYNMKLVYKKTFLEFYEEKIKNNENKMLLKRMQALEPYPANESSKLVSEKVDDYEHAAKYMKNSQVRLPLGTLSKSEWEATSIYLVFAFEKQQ

[5] = Inhibition of recombinant N-terminal GST-tagged Dengue virus 3 NS5 N7-MTase activity expressed in Escherichia coli BL21 by scintillation proximity assay; set-up: species or system dengue virus type 3
[6] = Inhibition of recombinant N-terminal GST-tagged Dengue virus 3 2'-O-MTase F133A mutant expressed in Escherichia coli BL21 by scintillation proximity assay; set-up: species or system dengue virus type 3
[7] = molecular target: DNA (cytosine-5)-methyltransferase 1 (Homo sapiens, UniProt P26358); assay: Inhibition of human DNMT1A using double-stranded hemi-DNA oligonucleotide as substrate measured after 40 mins by [3H]methyl incorporation assay
Sequence of DNA (cytosine-5)-methyltransferase 1 (P26358 whole entry): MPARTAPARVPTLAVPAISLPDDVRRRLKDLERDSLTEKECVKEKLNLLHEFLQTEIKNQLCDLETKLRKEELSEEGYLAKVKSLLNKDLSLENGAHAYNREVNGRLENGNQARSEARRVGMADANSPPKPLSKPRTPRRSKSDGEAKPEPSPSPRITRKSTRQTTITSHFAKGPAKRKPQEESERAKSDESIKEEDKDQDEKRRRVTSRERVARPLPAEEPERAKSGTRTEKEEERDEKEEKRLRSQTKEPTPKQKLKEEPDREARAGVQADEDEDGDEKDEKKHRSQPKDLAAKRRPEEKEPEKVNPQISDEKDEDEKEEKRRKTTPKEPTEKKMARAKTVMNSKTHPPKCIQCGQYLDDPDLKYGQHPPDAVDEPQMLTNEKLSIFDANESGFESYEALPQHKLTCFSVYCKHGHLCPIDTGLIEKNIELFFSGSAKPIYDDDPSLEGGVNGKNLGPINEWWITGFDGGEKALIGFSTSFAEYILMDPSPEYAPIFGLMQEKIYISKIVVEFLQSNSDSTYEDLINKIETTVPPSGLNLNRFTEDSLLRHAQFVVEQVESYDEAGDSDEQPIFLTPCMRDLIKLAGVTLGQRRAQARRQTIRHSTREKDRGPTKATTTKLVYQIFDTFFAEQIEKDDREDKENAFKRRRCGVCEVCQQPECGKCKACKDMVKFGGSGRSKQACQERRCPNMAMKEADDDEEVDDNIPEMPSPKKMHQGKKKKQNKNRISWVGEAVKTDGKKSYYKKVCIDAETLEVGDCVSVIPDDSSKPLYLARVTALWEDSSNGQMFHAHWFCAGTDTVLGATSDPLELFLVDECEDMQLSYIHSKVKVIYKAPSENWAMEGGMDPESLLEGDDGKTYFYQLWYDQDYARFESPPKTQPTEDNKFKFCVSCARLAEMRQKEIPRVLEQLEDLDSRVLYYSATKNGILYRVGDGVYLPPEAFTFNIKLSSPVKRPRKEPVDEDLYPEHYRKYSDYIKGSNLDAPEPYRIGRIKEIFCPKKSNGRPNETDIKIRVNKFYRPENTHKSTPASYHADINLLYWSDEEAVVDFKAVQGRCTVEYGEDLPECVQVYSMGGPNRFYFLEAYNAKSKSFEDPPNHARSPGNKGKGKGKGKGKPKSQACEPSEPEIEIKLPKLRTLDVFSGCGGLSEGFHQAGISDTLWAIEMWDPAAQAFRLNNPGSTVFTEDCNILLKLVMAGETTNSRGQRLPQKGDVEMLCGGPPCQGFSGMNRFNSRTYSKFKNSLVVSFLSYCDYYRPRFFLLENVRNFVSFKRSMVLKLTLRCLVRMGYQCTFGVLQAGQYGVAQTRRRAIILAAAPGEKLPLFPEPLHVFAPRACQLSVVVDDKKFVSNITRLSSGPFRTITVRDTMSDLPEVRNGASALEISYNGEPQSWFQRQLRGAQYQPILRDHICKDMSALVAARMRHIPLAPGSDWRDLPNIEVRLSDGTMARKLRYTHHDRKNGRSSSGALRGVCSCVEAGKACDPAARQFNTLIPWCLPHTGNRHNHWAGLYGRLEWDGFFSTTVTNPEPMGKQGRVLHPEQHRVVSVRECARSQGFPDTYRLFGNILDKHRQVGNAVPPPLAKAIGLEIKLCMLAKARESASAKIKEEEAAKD

[8] = Inhibition of recombinant N-terminal GST-tagged Dengue virus 3 2'-O-MTase activity expressed in Escherichia coli BL21 by scintillation proximity assay; set-up: species or system dengue virus type 3
[9] = Inhibition of recombinant N-terminal GST-tagged Dengue virus 3 NS5 N7-MTase F133A mutant expressed in Escherichia coli BL21 by scintillation proximity assay; set-up: species or system dengue virus type 3
Zika virus [10] = assay: Potency index, ratio of EPZ004777 IC50 to test compound IC50 for Zika virus SMGC infected in BHK cells; assay type: functional

Row | SMILES | CC50 at 192 h [1] [µM] | selectivity ratio [2] | IC50 (Zika virus [3]) [µM] | further results
1 | CC(C)NC[C@H]1O[C@@H](n2cnc3c(NCc4cccc(Cl)c4)ncnc32)[C@H](O)[C@@H]1O | 29.4 | 4.64 | 6.33 | –
2 | CC(C)N(CCCNC(=O)NC(C)(C)C)C[C@H]1O[C@@H](n2cnc3c(NCc4cccc(F)c4)ncnc32)[C@H](O)[C@@H]1O | – | – | > 50 | –
3 | CC(C)NC[C@H]1O[C@@H](n2cnc3c(NCc4cccc(F)c4)ncnc32)[C@H](O)[C@@H]1O | > 200 | > 6.67 | 30 | –
4 | CC(C)N(CCCO)C[C@H]1O[C@@H](n2cnc3c(NCc4cccc(F)c4)ncnc32)[C@H](O)[C@@H]1O | – | – | > 50 | –
5 | CC(C)N(CCCN)C[C@H]1O[C@@H](n2cnc3c(NCc4cccc(F)c4)ncnc32)[C@H](O)[C@@H]1O | – | – | > 50 | –
6 | N[C@@H](CCSC[C@H]1O[C@@H](n2cnc3c(NCc4cccc(Cl)c4)ncnc32)[C@H](O)[C@@H]1O)C(=O)O | – | – | – | Ki [4]: > 50 µM; Ki [5]: 0.002 to 0.24 µM; Ki [6]: 0.044 to 5.68 µM; Ki [7]: > 50 µM; Ki [8]: 0.002 to 0.24 µM; Ki [9]: 0.044 to 5.68 µM
7 | COc1ccc(NC(=O)NCCCN(C[C@H]2O[C@@H](n3cnc4c(NCc5cccc(Cl)c5)ncnc43)[C@H](O)[C@@H]2O)C(C)C)cc1 | – | – | > 50 | –
8 | CC(C)N(CCCNC(=O)Nc1ccc(C(F)(F)F)cc1)C[C@H]1O[C@@H](n2cnc3c(NCc4cccc(Cl)c4)ncnc32)[C@H](O)[C@@H]1O | 6.35 | – | – | –
9 | CC(C)N(CCCNC(=O)NC1CCCCC1)C[C@H]1O[C@@H](n2cnc3c(NCc4cccc(F)c4)ncnc32)[C@H](O)[C@@H]1O | – | – | > 50 | –
10 | COC(=O)CCN(C[C@H]1O[C@@H](n2cnc3c(NCc4cccc(Cl)c4)ncnc32)[C@H](O)[C@@H]1O)C(C)C | – | – | > 50 | –
11 | CC(C)N(CCCNC(=O)Nc1cccc(C(F)(F)F)c1)C[C@H]1O[C@@H](n2cnc3c(NCc4cccc(F)c4)ncnc32)[C@H](O)[C@@H]1O | 12.9 | 1.84 | 6.99 | Ratio IC50 (Zika virus [10]): 5 - 7.7
12 | COc1ccc(NC(=O)NCCCN(C[C@H]2O[C@@H](n3cnc4c(NCc5cccc(F)c5)ncnc43)[C@H](O)[C@@H]2O)C(C)C)cc1 | – | – | > 50 | –
13 | CC(C)N(CCCNC(=O)NC(C)(C)C)C[C@H]1O[C@@H](n2cnc3c(NCc4cccc(Cl)c4)ncnc32)[C@H](O)[C@@H]1O | 58.5 | 2.84 | 20.6 | –
14 | COC(=O)CCN(C[C@H]1O[C@@H](n2cnc3c(NCc4cccc(F)c4)ncnc32)[C@H](O)[C@@H]1O)C(C)C | – | – | > 50 | –
15 | CC(C)N(CCCNC(=O)Nc1ccc(C(C)(C)C)cc1)C[C@H]1O[C@@H](n2ccc3c(N)ncnc32)[C@H](O)[C@@H]1O | > 200 | > 5.68 | 35.2 | –
16 | Cc1ccc(NC(=O)NCCCN(C[C@H]2O[C@@H](n3cnc4c(NCc5cccc(F)c5)ncnc43)[C@H](O)[C@@H]2O)C(C)C)cc1 | – | – | > 50 | –
17 | Nc1ncnc2c1ncn2[C@@H]1O[C@H](C[C@@H](N)CC[C@H](N)C(=O)O)[C@@H](O)[C@H]1O [SINEFUNGIN] | – | – | > 50 | –
18 | CC(C)N(CCCNC(=O)Nc1ccc(C(C)(C)C)cc1)C[C@H]1O[C@@H](n2cnc3c(NCc4cccc(F)c4)ncnc32)[C@H](O)[C@@H]1O | 18.7 | 2.81 | 6.65 | Ratio IC50 (Zika virus [10]): 5 - 7.7
19 | CC(C)N(CCCNC(=O)NC1CCCCC1)C[C@H]1O[C@@H](n2cnc3c(NCc4cccc(Cl)c4)ncnc32)[C@H](O)[C@@H]1O | 57.6 | 4.7 | 12.2 | –
20 | CC(C)N(CCCO)C[C@H]1O[C@@H](n2cnc3c(NCc4cccc(Cl)c4)ncnc32)[C@H](O)[C@@H]1O | 70.6 | 2.57 | 27.5 | –
21 | CC(C)N(CCCNC(=O)Nc1ccc(C(F)(F)F)cc1)C[C@H]1O[C@@H](n2cnc3c(NCc4cccc(F)c4)ncnc32)[C@H](O)[C@@H]1O | 20.3 | 3.14 | 6.46 | Ratio IC50 (Zika virus [10]): 5 - 7.7
22 | CC(C)N(CCCN)C[C@H]1O[C@@H](n2cnc3c(NCc4cccc(Cl)c4)ncnc32)[C@H](O)[C@@H]1O | – | – | > 50 | –
23 | CC(C)N(CCCNC(=O)Nc1ccc(C(C)(C)C)cc1)C[C@H]1O[C@@H](n2cnc3c(NCc4cccc(Cl)c4)ncnc32)[C@H](O)[C@@H]1O | 6.73 | – | – | –
24 | CC(C)N(CCCNC(=O)Nc1cccc(C(F)(F)F)c1)C[C@H]1O[C@@H](n2cnc3c(NCc4cccc(Cl)c4)ncnc32)[C@H](O)[C@@H]1O | 5.88 | 1.29 | 4.56 | Ratio IC50 (Zika virus [10]): 5 - 7.7
25 | CC(C)N(CCCNC(=O)Nc1ccc(F)cc1)C[C@H]1O[C@@H](n2cnc3c(NCc4cccc(F)c4)ncnc32)[C@H](O)[C@@H]1O | – | – | > 50 | –
26 | Cc1ccc(NC(=O)NCCCN(C[C@H]2O[C@@H](n3cnc4c(NCc5cccc(Cl)c5)ncnc43)[C@H](O)[C@@H]2O)C(C)C)cc1 | 19.1 | 3.29 | 5.8 | Ratio IC50 (Zika virus [10]): 5 - 7.7
27 | CC(C)N(CCCNC(=O)Nc1ccc(F)cc1)C[C@H]1O[C@@H](n2cnc3c(NCc4cccc(Cl)c4)ncnc32)[C@H](O)[C@@H]1O | 20 | 1.31 | 15.3 | –
